Experimental data from the EternaBench riboswitch data.

Test system: MS2 coat protein
Test: apparent Kd, MS2 coat protein; higher = weaker binding; RNA-MaP array; FMN 200 µM where present
How it was run: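 Apparent Kd: the median of filtered binding-curve fits from single clusters. Designs were transcribed on Illumina sequencing-chip clusters by stalled E. coli RNA polymerase and titrated with SNAP-549-labelled MS2 coat protein from 0.7 or 1.5 nM, doubling to 3 µM, in 100 mM Tris-HCl pH 7.5, 80 mM KCl, 4 mM MgCl2, BSA, DTT, yeast tRNA and Tween-20. Each series ran without and then with constant ligand, and green signal was normalised to red-channel RNA signal and control-cluster median Fmax.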

[1] = designed as: OFF switch for flavin mononucleotide, no ligand
[2] = ligand present: flavin mononucleotide, designed as: OFF switch for flavin mononucleotide
[3] = designed as: ON switch for flavin mononucleotide, no ligand
[4] = ligand present: flavin mononucleotide, designed as: ON switch for flavin mononucleotide

| Sequence | apparent Kd [1] | apparent Kd [2] | apparent Kd [3] | apparent Kd [4] |
| --- | --- | --- | --- | --- |
| CUUUUGUGAGGAUAUUAGUAGUAAAUAAAUAAAAUUACUUCUGAGAAGGCACAUGAGGAUCACCCAUGUUCCUC | 30.6 nM | 123 nM | – | – |
| CUUUUGUGAGGAUAUUAGUAGUAAUUAAAUAAAAUUACUACUGAGAAGGCACAUGAGGAUCACCCAUGUUCCUC | 33.9 nM | 158 nM | – | – |
| CUUUUGUGAGGAUAUUCGUAGUAGGGUCAUGGCAUUAUUAUGAAGAAGGCACAUGAGGAUCACCCAUGUACCUU | 17.3 nM | 34.6 nM | – | – |
| GAAAAACAUGAGGAUCACCCAUGUAAAAAAAUGGGAGGAUAUACAAAGACGAAAGUCAAAGUAGAAGGCCUGAAAG | – | – | 54.9 nM | 20.7 nM |
| GAAAACAGAGGAUAUACAAAAUUAUGACGAAAGUCAUAAAAACAUGAGGAUCACCCAUGUAGAAGGCUGAAGAA | 29 nM | 26.9 nM | – | – |
| GAAGAGACAGGAUAUACAUGAGGAUCACCCAUGUGAGGAUGUUGGAGGCGGAGGAGGUGUAGAAGGGUCAAAGA | 31.2 nM | 28.7 nM | – | – |
| GAAGCACAUGAGGAUCACCCAUGUGAGGAUAUCCGUCUGGUCCGGCCGGACCAGUACCGGAGAAGGCGCGUAAA | 59.1 nM | 42 nM | – | – |
| GACACUAUGUUUGUCAGAUAGAGAGAGGAUAUGGGUCAUGAGACAUGAGGAUCACCCAUGUAUAAUCAGAAGGCUCGAGUACGA | – | – | 19.1 nM | 13.7 nM |
| GACACUAUGUUUGUCAGAUAGAGAGAGGAUAUGGGUUAUGAGACAUGAGGAUCACCCAUGUUUAUUCAGAAGGCUCGAGUACGA | – | – | 90.9 nM | 11.8 nM |
| GACAUACAUGAGGAUCACCCAUGUUCAGAAGGGCAAGGAUAUGUGUGGAAACCAUACUAUACAGAAGGUGUCUGUC | – | – | 34.7 nM | 20.3 nM |
| GACAUGAGGAUCACCCAUGUCCCUCCAGAAGGCUGGCGCGCGAAACCUAUAUCGGUUCCGGGCACAGAGGAUAUGGGCGGUUGG | – | – | 199 nM | 27.2 nM |
| GACAUGGUCCAGAAGGGCUAUUUAUUUAAGUAUGAUUUAGAACAGCAUAGCAGGAUAUGGCUAACAUGAGGAUCACCCAUGUUC | – | – | 20.1 nM | 13.3 nM |
| GACGGAUGUAUAGGAUAUGCUGAGGAAUACUCAGCAGAAGGAUACAUGAGGAUCACCCAUGUAACCGUCAAUAAUAAUAAUAAU | 15.7 nM | 29.9 nM | – | – |
| GACUCGAAUGUAGGAUAUGCUGAGGAAUACUCAGCAGAAGGACAUGAGGAUCACCCAUGUAAAUGAGUGAAUAAUAAACGAGUC | 1410 nM | 197 nM | – | – |
| GACUCGUAAGUGAGGAUAUGGCUGUGCAGCUACAGCCAGAAGGCACAUGAGGAUCACCCAUGUGAUGGAAUUUU | 15.9 nM | 30.6 nM | – | – |
| GACUGAUUGUAGAAGGUACUUGAAAAUAUAUAAUAUCUCAUGUGACAUGAGGAUCACCCAUGUAGUAAGGAUAUACAUAUCACA | – | – | 17.7 nM | 17.9 nM |
| GACUGCAUGUAAGGAUAUCGACUGGAAUACAGUCGAGAAGGUACAUGAGGAUCACCCAUGUAAUAAGAUCAAUAAUAAGCAGUC | 14.9 nM | 33.1 nM | – | – |
| GACUGCUGAGGAUAUACAUGAGGAUCACCCAUGUGCUUCAGUAUCGAAAGAUGCAUGGGUAGAAGGUGGUAGUC | 70.6 nM | 54.4 nM | – | – |
| GAGAAGAGGGAAGGAUAUACAUGAGGAUCACCCAUGUAGAUAGGUAAAAUAGGAAGAAGAAGAAUGUAGAAGGUCCGGUUUGUU | 15.2 nM | 15.9 nM | – | – |
| GAGAAGUCAGGAUAUGCUGCUCGUCACUUGCGUGAUGAGUAGCAGAAGGGACAUGAGGAUCACCCAUGUAAAGG | 136 nM | 315 nM | – | – |
| GAGAGAGGAUGAGGAUAUGCAGUAAUAAUGAUAGCAGAAGGCAUAGACAUGAGGAUCACCCAUGUGGGAAUAAUCCAGAGAGAG | – | – | 188 nM | 272 nM |

| Sequence | apparent Kd [1] | apparent Kd [2] | apparent Kd [3] | apparent Kd [4] |
| --- | --- | --- | --- | --- |
| GAGCGAAAGCUCAAUGUCGAUAGCAGAAGGACAUCCUUUAACAUGAAAACAUGAGGAUCACCCAUGUAGGAUAUGCUAUCGACU | 6.66 nM | 7.92 nM | – | – |
| GAGCGAAAGCUCAAUGUCGAUAGCAGAAGGACAUGAAAACAUGAAAACACAUGAGGAUCACCCAUGUAGGAUAUGCUAUCGACU | 9.43 nM | 84.8 nM | – | – |
| GAGCGCUGUCAAGGAUAUCCGAAAAGAAAAUAAGGAGAAGGUGACAUGAGGAUCACCCAUGUGCACUGGGUGGACGCGCGCUCC | 459 nM | 256 nM | – | – |
| GAGCUCAAUGAGAAGGGUUACAUGAGGAUCACCCAUGUCGACCUUGGCGUAACAGGAUAUCAUCGGGCUCAGUGCGUUGACCCA | 24.9 nM | 108 nM | – | – |
| GAGCUCGAUGAGAAGGGUUACAUGAGGAUCACCCAUGUCGACCUUGGCGUAACAGGAUAUCAUCGGACUCAGUGCGUUGACCCA | 25.6 nM | 137 nM | – | – |
| GAGGCCCAAACAUGAGGAUCACCCAUGUGUUUAGUCCUCACAUAGGAUAUCCACACGAGAAGUGUGGAGAAGGAUGAGGGCGUC | 49 nM | 101 nM | – | – |
| GAGGCUAAAGGAUAUACAUGAGGAUCACCCAUGUGGAGGAAGGUUAGAUGAGGAGAAGGUAGAAGGUUAGGCGG | 37.3 nM | 30.9 nM | – | – |
| GAGUAGAUCCGAGGAUAUACAAUCCGGAAACGGUACAUGAGGAUCACCCAUGUAGAAGGCGGAUCUACAGGUACUAAAGUACCA | 6.24 nM | 8.12 nM | – | – |
| GAGUCUCUAUUAGAACCGAUACGAACAUGAGGAUCACCCAUGUAGGAUAUGCUAAAAGUUGUGUUGCAGAAGGACAUUUAAAGC | 10.6 nM | 9.89 nM | – | – |
| GAGUGACAUGAGGAUCACCCAUGUGAGGAUAUCGGACGGACCAAAUUAACAACAAACGCGAGAAGGCACAUCGG | 76.4 nM | 79.5 nM | – | – |
| GAGUGGUAAAGAGGAUAUGCAUUGUUAUUAAAUGCAGAAGGUUUUAACAUGAGGAUCACCCAUGUAGGACUAUUCCUGUGUUUC | – | – | 14.8 nM | 12.2 nM |
| GAGUUGAAGUUAGGAUAUUGGAUAGGGACGGAAUAAGAAGGAGCAAGACAUGAGGAUCACCCAUGUGUAGAAGAAGAGAUCCUC | 352 nM | 227 nM | – | – |
| GAUAAACAUGAGGAUCACCCAUGUGUGAAUAUGGGAGGAUAUACGUGGACCGUAGUCCGCGUAGAAGGCCUAAUUG | – | – | 225 nM | 40.4 nM |
| GAUACACAUGAGGAUCACCCAUGUGAGGAUAUGCGUACGUUGUCCGUAGGCGACGUGCGCAGAAGGCGCUUGGU | 72.2 nM | 75 nM | – | – |
| GAUAGGACAGAGAAGGACGUAGCUAGAGAUACUAGCAUAAAGUCUUCAACAUGAGGAUCACCCAUGUAGGAUAUCUGUCCUAUC | 6.43 nM | 6.64 nM | – | – |
| GAUCAACAUGAGGAUCACCCAUGUGAGGAUAUGGACUUGCCCACUUAACCAUUAGAGUCUAGAAGGCGCAUCUA | 27 nM | 29.9 nM | – | – |
| GAUCCUCGCGGAGGAUAUAUAAGUGGAUCACCCAUAGAAGGCCGAACAUGAGGAUCACCCAUGUGGAACAGGAUCACCGUUGUU | – | – | 79 nM | 77 nM |
| GAUGAGGUAGGAUAUACGAUAAUAUAGGGUAGAUAUAUAACACAUGAGGAUCACCCAUGUAGAAGGACCAGUAG | 33.5 nM | 73.4 nM | – | – |
| GAUGAUCGGUGAGGAUAUUUUAUAACGUUUUUGAAAGAAGGCACUGACAUGAGGAUCACCCAUGUGAGUCCUCAUCUUGAAAUA | 18 nM | 35.6 nM | – | – |
| GAUGUAUUCGUAGGAUAUCCGUCGCCACCGUGUGGAGAAGGACGAACAUGAGGAUCACCCAUGUAUCAUGGUGUAGACGCUUUC | 63.6 nM | 70.9 nM | – | – |
| GAUUAACAUGAGGAUCACCCAUGUGAGGAUAUGAACUUGCCCACUUACCCUUUAGAGUUUAGAAGGCGCAUUUC | 18.9 nM | 19 nM | – | – |
